In ChEMBL document CHEMBL1250473, “Synthesis and primary cytotoxicity evaluation of new 5-benzylidene-2,4-thiazolidinedione derivatives” (2010):

Tests used:
Format in all cases: functional
[1] = system: MCF7; assay: Cytotoxicity against human MCF7 cells after 48 hrs by SRB; settings: MCF7, 48 h; for TGI: read-out: pTGI
Summary of the method: (§1)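 Cells kept in RPMI 1640 with 10% FBS and 2 mM L-glutamine, plated at 5000 cells/well and incubated 24 h at 37 °C, 5% CO2. A time-zero plate was TCA-fixed at dosing. DMSO stocks were diluted in medium into four 10-fold concentrations, 10^-4 to 10^-7 M. Exposure lasted 48 h continuously, then cells were fixed in cold TCA, stained with 0.4% SRB and eluted with 10 mM Tris. A540 was read. GI50 = [(Ti−Tz)/(C−Tz)]×100 = 50; TGI from Ti = Tz.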

[2] = Cytotoxicity against human Gurav cells after 48 hrs by SRB; settings: for TGI: read-out: pTGI; summary of the method: as §1
[3] = system: HepG2; assay: Cytotoxicity against human HepG2 cells after 48 hrs by SRB; settings: HepG2, 48 h; for TGI: read-out: pTGI; summary of the method: as §1
[4] = system: K562; assay: Cytotoxicity against human K562 cells after 48 hrs by SRB; settings: K562, 48 h; for TGI: read-out: pTGI; summary of the method: as §1
[5] = system: PC-3; assay: Cytotoxicity against human PC3 cells after 48 hrs by SRB; settings: PC-3, 48 h; for TGI: read-out: pTGI; summary of the method: as §1
[6] = system: KB; assay: Cytotoxicity against human KB cells after 48 hrs by SRB; settings: for TGI: read-out: pTGI; summary of the method: as §1
[7] = system: HOP-62; assay: Cytotoxicity against human HOP62 cells after 48 hrs by SRB; settings: HOP-62, 48 h; for TGI: read-out: pTGI; summary of the method: as §1

Structure (SMILES)	GI50 [1] [µM]	TGI [1] [µM]	GI50 ([2]; Homo sapiens, Gurav, 48 h) [µM]	TGI ([2]; Homo sapiens, Gurav, 48 h) [µM]	GI50 [3] [µM]	TGI [3] [µM]	GI50 [4] [µM]	TGI [4] [µM]	GI50 [5] [µM]	TGI [5] [µM]	GI50 [6] [µM]	TGI [6] [µM]	GI50 [7] [µM]	TGI [7] [µM]	GI50 [2] [µM]
O=C1NC(=O)/C(=C/c2ccc(OCC(=O)N3c4ccccc4Sc4ccccc43)cc2)S1	29.5	> 100	> 100	> 100	> 100	> 100	> 100	> 100	29.5	> 100	> 100	> 100	–	–	–
Cc1c(NC(=O)COc2ccc(/C=C3\SC(=O)NC3=O)cc2)c(=O)n(-c2ccccc2)n1C	> 100	> 100	> 100	> 100	> 100	> 100	> 100	> 100	> 100	> 100	> 100	> 100	0.186	> 100	–
Cc1cnc(NC(=O)COc2ccc(/C=C3\SC(=O)NC3=O)cc2)s1	> 100	> 100	–	–	> 100	> 100	2.24	> 100	–	–	> 100	> 100	30.9	> 100	–
CCCCC1=NC2(CCCC2)C(=O)N1C(=O)COc1ccc(/C=C2/SC(=O)NC2=O)cc1	28.2	> 100	> 100	> 100	> 100	> 100	> 100	> 100	> 100	> 100	> 100	> 100	29.5	> 100	–
O=C(COc1ccc(/C=C2\SC(=O)NC2=O)cc1)Nc1cccc(C(F)(F)F)c1	–	–	–	–	> 100	> 100	0.191	> 100	2.51	> 100	2.24	> 100	> 100	> 100	–
O=C(COc1ccc(/C=C2\SC(=O)NC2=O)cc1)Nc1nc2ccccc2s1	25.1	> 100	> 100	> 100	> 100	> 100	> 100	> 100	28.2	> 100	> 100	> 100	–	–	–
O=C(COc1ccc(/C=C2\SC(=O)NC2=O)cc1)Nc1ncc([N+](=O)[O-])s1	> 100	> 100	> 100	> 100	> 100	> 100	> 100	> 100	> 100	> 100	> 100	> 100	> 100	> 100	–
O=C1NC(=O)/C(=C\c2ccc(OCC(=O)N3C(=O)c4ccccc4S3(=O)=O)cc2)S1	37.2	> 100	31.6	> 100	> 100	> 100	2.69	> 100	> 100	> 100	> 100	> 100	> 100	> 100	–
O=C(COc1ccc(/C=C2\SC(=O)NC2=O)cc1)Nc1ccccn1	29.5	> 100	> 100	> 100	> 100	> 100	> 100	> 100	29.5	> 100	> 100	> 100	2.29	> 100	–
Cc1cc(NC(=O)COc2ccc(/C=C3\SC(=O)NC3=O)cc2)no1	39.8	> 100	38.9	> 100	> 100	> 100	2.75	> 100	> 100	> 100	> 100	> 100	> 100	> 100	–
COc1cccc2c1C(=O)c1c(O)c3c(c(O)c1C2=O)C[C@@](O)(C(=O)CO)C[C@@H]3O[C@H]1C[C@H](N)[C@H](O)[C@H](C)O1 [DOXORUBICIN]	–	–	0.158	–	< 0.1	–	2.57	> 100	–	–	< 0.1	–	–	–	0.107
